37 compounds from the M2OR odorant receptor database can be followed below.

The assay deals with T1, OR8D1 (Homo sapiens) (UniProt Q8WZ84).
T1 sequence (whole entry): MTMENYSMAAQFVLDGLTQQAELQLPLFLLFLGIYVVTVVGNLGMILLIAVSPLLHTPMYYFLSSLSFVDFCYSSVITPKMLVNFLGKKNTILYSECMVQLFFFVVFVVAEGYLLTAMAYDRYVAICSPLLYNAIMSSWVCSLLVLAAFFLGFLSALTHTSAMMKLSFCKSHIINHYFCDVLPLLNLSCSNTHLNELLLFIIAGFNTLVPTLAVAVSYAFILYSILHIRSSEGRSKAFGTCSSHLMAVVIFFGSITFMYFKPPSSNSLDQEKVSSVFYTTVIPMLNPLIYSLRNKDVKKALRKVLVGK
The conditions noted are these: stereoisomer not certain. An outline of the steps:
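Each entry records the cell line, G-protein, co-transfected protein and tags used. Methods varied with the source, often transient luciferase assays in mammalian cell lines. A receptor–molecule pair is called responsive (active) if the original authors judged its signal statistically different from baseline and non-responsive (inactive) otherwise.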
As for `CCC(C)CO` (configuration not stated), the “odorant receptor agonist call” value was “inactive”.

For `CCOC(C)=O`, the “odorant receptor agonist call” value was “inactive”.

In the case of `CCC(C)C=O` (configuration not stated), the “odorant receptor agonist call” value was “inactive”.

`CCCc1ccc(O)c(OC)c1`: the “odorant receptor agonist call” value is “inactive”.

On to `CCO`, for which the “odorant receptor agonist call” value was “inactive”.

On to `CCC=CCC=O`, for which the “odorant receptor agonist call” value was “inactive”.

`CCCC(=O)OCC`: the “odorant receptor agonist call” value was “inactive”.

Take `Cc1ccc(C(C)C)cc1`: the “odorant receptor agonist call” value was “inactive”.

For the compound `CCC(C)c1nccnc1OC` (configuration not stated), the “odorant receptor agonist call” value was “inactive”.

In the case of `CCCCCCCCC=CC=O`, the “odorant receptor agonist call” value was “inactive”.

For the compound `CCC(=O)C1=NCCC1`, the “odorant receptor agonist call” value was “inactive”.

Regarding `CCOC(=O)CCSC`, the “odorant receptor agonist call” value is “inactive”.

As to `CCCCCCCCC1CCC(=O)O1` (configuration not stated), the “odorant receptor agonist call” value is “inactive”.

Turning to `CCc1ccc(O)cc1`, the “odorant receptor agonist call” value is “inactive”.

With `CC(C)=CC1CC(C)CCO1` (configuration not stated), the “odorant receptor agonist call” value was “inactive”.

Turning to `CC(=O)C=CC1=C(C)CCCC1(C)C`, the “odorant receptor agonist call” value is “inactive”.

Regarding `CC(=O)O`, the “odorant receptor agonist call” value is “inactive”.

As to `CCCCC=CC=CC=O`, the “odorant receptor agonist call” value was “inactive”.

For `COC(=O)C=Cc1ccccc1`, the “odorant receptor agonist call” value was “inactive”.

`CCC(S)C(C)=O` (configuration not stated): the “odorant receptor agonist call” value is “inactive”.

`CC(C)CCO`: the “odorant receptor agonist call” value was “inactive”.

In the case of `CCOC(=O)C=Cc1ccccc1`, the “odorant receptor agonist call” value is “inactive”.

`CCCCCCOC(C)=O`: the “odorant receptor agonist call” value was “inactive”.

For `CCCCCCCCCC(=O)OCC`, the “odorant receptor agonist call” value is “inactive”.

Consider `CCc1cccc(O)c1`, for which the “odorant receptor agonist call” value was “inactive”.

With `CC1=CCC(C(C)C)C=C1` (configuration not stated), the “odorant receptor agonist call” value was “inactive”.

For `CC(=O)c1ccc(C)cc1`, the “odorant receptor agonist call” value is “inactive”.

Turning to `CCOC(=O)C(C)C`, the “odorant receptor agonist call” value was “inactive”.

Take `CC1=CCC(C(C)(C)S)CC1` (configuration not stated): the “odorant receptor agonist call” value was “inactive”.

On to `CC=CC(=O)C(C)CC` (configuration not stated), for which the “odorant receptor agonist call” value is “inactive”.

As to `Cc1cccc(C)c1O`, the “odorant receptor agonist call” value is “inactive”.

Consider `CSCCC=O`, for which the “odorant receptor agonist call” value was “inactive”.

On to `CC(=O)C(C)O` (configuration not stated), for which the “odorant receptor agonist call” value was “inactive”.

As for `CC(C)CC=O`, the “odorant receptor agonist call” value is “inactive”.

Consider `C=CC(=O)CCCCC`, for which the “odorant receptor agonist call” value is “inactive”.

As to `SCc1cccs1`, the “odorant receptor agonist call” value is “inactive”.

As for `C=C(C)C1CC=C(C)CC1` (configuration not stated), the “odorant receptor agonist call” value is “inactive”.
